NTR1 ag: agonists of human NTR1, primary screen, imaging, U2OS cells, beta-arrestin-GFP, high content | activation, % at 20 µM | NTR1-U2OS beta-arrestin-GFP spot imaging, agonist mode | AID 493036, 2011 | actives 0.17% (n = 330,000);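 active means activation at or above 40% of the spot to cytoplasm intensity ratio, with at least 20 cells analyzed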;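 further: 0% = DMSO without peptide and 100% = 100 nM NTR1 peptide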
PKA-R2B activ: activators of PKA-R2B holoenzyme, primary screen, biochemical, fluorescence polarization, Cy5-IP20, human; actives 0.079% (n = 340,000); PKA-R2B holoenzyme dissociation; R2B truncated from residue 108, S112A mutant; 0% DMSO only, 100% 113 µM cGMP; activation, % at 11.4 µM; cAMP-dependent protein kinase catalytic subunit beta (Homo sapiens) + cAMP-dependent …;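 active means activation above a cutoff set at the mean over all compounds plus 3 SD, cut at about 18% in these data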;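 further: higher means more holoenzyme dissociation and a rise in polarization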
dFosB act-1: activators of delta FosB homodimer, primary screen, biochemical, fluorescence polarization, TAMRA-CDK5 oligo, single point. Protein FosB (Mus musculus), P13346. purified delta FosB; percent of positive-control signal above neutral wells. activation, % at 25 µM. actives 0.99% (n = 340,000). AID 493131, 2011;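 active means mean activation above about 17%, with every replicate also reaching it, limit read from the data, passing the limit was not always enough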
Target sequence (P13346 whole entry, looked up): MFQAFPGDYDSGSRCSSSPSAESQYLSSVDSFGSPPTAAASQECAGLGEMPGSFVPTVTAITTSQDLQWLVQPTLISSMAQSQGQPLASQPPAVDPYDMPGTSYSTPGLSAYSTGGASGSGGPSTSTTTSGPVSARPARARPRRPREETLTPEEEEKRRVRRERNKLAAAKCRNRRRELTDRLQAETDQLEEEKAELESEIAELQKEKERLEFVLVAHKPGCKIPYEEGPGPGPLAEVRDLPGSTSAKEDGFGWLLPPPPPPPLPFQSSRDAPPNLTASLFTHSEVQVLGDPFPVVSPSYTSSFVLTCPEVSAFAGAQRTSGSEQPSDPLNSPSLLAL
CAL PDZ FP-1: CAL PDZ peptide-binding inhibitors, primary screen, biochemical, fluorescence polarization, Cer-tagged CAL PDZ, HTS; Golgi-associated PDZ and coiled-coil motif-containing protein (Homo sapiens), Q9HD26; purified CAL PDZ, TMR-peptide fluorescence polarization, 1 h; inhibition, % at 20 µM; actives 0.02% (n = 330,000); AID 504414, 2011;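 active means highest replicate inhibition of at least 40%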;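 further: plate controls were DMSO neutral control wells for no effect and unlabeled competitor peptide control wells for full effect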
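Read-out basis: mP drop reported as inhibition | Assay system: Tagged CAL PDZ protein CerCALP, purified | Benchmarks: Unlabelled peptide for full inhibition, DMSO wells as neutral | Schedule: 1 h incubation at room temperature before polarization reading | Buffer or medium: Sodium phosphate/NaCl buffer pH 7.4 with TCEP, IgG, Thesit | Doses: Single point, 20 µM | Measured by: Fluorescence polarization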
CAL PDZ FP-2: untagged CAL PDZ binding inhibitors, primary screen, biochemical, fluorescence polarization, HTS; AID 602252, 2012; actives 0.92% (n = 300,000); purified CAL PDZ, TMR-peptide fluorescence polarization, 1 h; inhibition, % at 24.9 µM; Golgi-associated PDZ and coiled-coil motif-containing protein (Homo sapiens), Q9HD26;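 active means mean inhibition of at least 30% with at least half of replicates also reaching 30%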;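 further: 0% = DMSO neutral control and 100% = excess unlabeled competitor peptide PRC23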
PKA-R1A activ: activators of PKA-R1A holoenzyme, primary screen, biochemical, fluorescence polarization, Cy5-IP20, bovine R1A, mouse PKAc; PKA-R1A dissociation; scaled: DMSO 0%, 113 µM cGMP 100%; activation, % at 11.4 µM; actives 0.083% (n = 340,000);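 active means percent activation above the mean of all tested compounds plus 3 SD, cut at about 19% in these data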;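 further: higher means more PKAc released from R1A so a rise in polarization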
dFosB act-2: activators of mouse delta FosB DNA binding, confirmation, biochemical, fluorescence polarization, TAMRA-CDK5 oligo, cherry-picked samples | shares compounds with dFosB act-1 | purified delta FosB; normalised: neutral wells 0, positive control 100 | activation, % at 24.9 µM | 2,400 tested, under 10 active;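 active means highest replicate activation at or above 34% and every replicate reaching that threshold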;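 further: higher polarization means more probe DNA bound by delta FosB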
Numbers without * were called inactive; nt = not tested or not shown. This is a sample that favours compounds with a hit; in the whole collection about 2% have one here.

SMILES	NTR1 ag	PKA-R2B activ	dFosB act-1	CAL PDZ FP-1	CAL PDZ FP-2	PKA-R1A activ	dFosB act-2
COc1ccc2c(c1)c(CC(=O)Nc1ccc(C)cc1)c(C)n2C(=O)c1ccc(Cl)cc1	0.6	3.9	20.5*	-0.4	8.0	5.3	2.6
CN(CC(=O)Nc1ccc(Cl)c(C(F)(F)F)c1)C(=O)c1cc(=O)c2ccccc2o1	1.1	0.1	33.4*	-1.3	-2.6	-1.7	0.2
NC(=O)CC(NC(=O)Cc1ccc(Br)cc1)c1ccc(NCc2ccc(F)cc2)c([N+](=O)[O-])c1 (centres undefined)	7.1	0.4	53.3*	-0.3	-1.9	-5.0	7.6
CCC(C)NC(=O)C1CCC(=O)N(c2ccc3c(c2)OCO3)C1c1ccc(OC)cc1 (centres undefined)	-0.3	3.0	2.6	0.4	nt	-10.8	nt
O=C(Nc1cc(N2CCOCC2)ncn1)NC1(C(F)(F)F)Oc2ccccc2O1	0.7	-5.0	32.6*	-0.1	-4.0	-4.2	-2.7
Cc1onc(-c2ccccc2)c1C(=O)Nc1ccon1	2.9	6.0	10.6	0.3	1.1	-3.2	nt
CCc1cc2ccc(C)c(C)c2nc1SCC(=O)NNC(=O)c1ccco1	2.3	4.0	27.6*	-1.0	nt	3.0	1.2
COCCNC(=O)c1cc2cc(Br)cc(OC)c2oc1=O	1.0	3.1	-2.1	-2.3	-1.1	-3.9	nt
CN(Cc1ccc(Cl)c(Cl)c1)C(=O)C1CC(=O)N(c2ccc3c(c2)OCCO3)C1 (centres undefined)	nt	3.7	nt	nt	nt	0.6	nt
Cc1ccsc1CNC1CCCCC1	-0.4	-1.9	-11.0	-0.4	0.4	0.3	nt
COc1ccc(CN2C[C@H]3CCCN3c3cc(Br)ccc3S2(=O)=O)cc1	1.8	-2.8	-5.3	-1.1	-1.1	-8.1	nt
O=C1c2ccccc2[C@@H]2C[C@@H](O)[C@H](Nc3ccccc3-c3ccccc3)CCN12	0.7	3.0	-0.6	0.6	-1.2	-1.7	nt
CCc1ccc2nc(N(CCCN(C)C)C(=O)c3ccc(S(=O)(=O)N4CCc5ccccc5C4)cc3)sc2c1	30.1	-5.0	46.8*	-1.2	-1.3	-1.1	-4.1
COc1ccc(C(=O)Nc2ccc(Oc3nc(C)nc4sc(-c5ccccc5)cc34)cc2)cc1OC	11.6	1.0	33.6*	0.0	1.0	-3.8	-0.9
O=C(CN1C(=O)c2ccccc2C1=O)NCC(=O)OCC(=O)c1ccc(Br)cc1	0.7	0.0	46.1*	0.3	-2.2	-17.4	6.3
Cc1c(Cl)cccc1NC(=O)CCNC(=O)N1CC(=O)Nc2ccccc21	-0.4	4.0	23.4*	-0.3	1.7	5.4	6.5
CCOc1ccc(-c2nnc3ccc(SCC(=O)Nc4nc5ccccc5s4)nn23)cc1	1.4	11.2	-3.6	-6.6	-2.9	-3.8	nt
CN(C)c1ccc(/C=N/NC(=O)c2nnn(-c3nonc3N)c2COc2ccc(F)cc2)cc1	0.6	-0.7	-10.0	-1.1	nt	12.1	nt
COc1ccc(/C=N/NC(=O)c2cc(-c3ccc4c(c3)OCO4)n[nH]2)cc1OC	2.3	5.7	73.2*	-1.8	-4.6	3.9	-4.4
CCOC(=O)c1c(C)[nH]c(C(=O)OCC(=O)Nc2cc(C)c(Cl)cc2OC)c1C	2.3	0.8	45.2*	-0.4	37.0*	-3.8	0.8
COC(=O)C1C2CC3c4[nH]c5cc(OC)ccc5c4CCN3CC2CC(OC(=O)CC(C)=O)C1OC (centres undefined)	nt	-4.2	-12.8	0.8	-2.7	-0.4	nt

Screening results (PubChem BioAssay)
